Where “and” joins values, the source holds several entries; their conditions need not be identical. Identical values can stand only once.
How the values were obtained:
HT-29 [1] = assay: Growth inhibition of human HT29 cells after 5 days by MTT assay; type: functional; conditions: HT-29, 120 h
Method in brief: (§1)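 MTT assay after 5 day continuous exposure. GI50, TGI and LC50 calculated from the MTT data. Means ± SD of at least three independent experiments; coefficients of variation 10-20%. Compounds used as tri(methanesulfonate) salts.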

HCT-116 [2] = assay: Cell cycle arrest in HCT116 cells assessed as accumulation at G1 phase at 50 nM after 72 hrs; type: functional, Homo sapiens
Method in brief: (§2)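 HCT116 cells exposed to 50 nM drug for 72 h, then cell-cycle distribution analysed. Sub-G1, G1, S and G2/M fractions reported as percent of cells, with untreated control cells for comparison.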

TK-10 = assay: Antitumor activity against human TK10 cells after 48 hrs; type: functional; conditions: TK-10, 48 h
Method in brief: (§3)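 NCI 60 human tumour cell line screen; 48 h continuous drug exposure. Compounds tested as tri(methanesulfonate) salts, soluble in water and dilute buffers. Dilute solutions are light-sensitive and adsorb to glass or quartz.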

NCI = assay: Antitumor activity against human NCI/ADR-RES cells after 48 hrs; type: functional
Method in brief: (§4)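 Tested in the NCI 60 human tumour cell line screen, with continuous drug exposure for 48 h. Values include LC50 derived from the screen.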

Malme-3M = assay: Antitumor activity against human MALME-3M cells after 48 hrs; type: functional; method in brief: as §4
DU-145 = assay: Antitumor activity against human DU145 cells after 48 hrs; type: functional; conditions: DU-145, 48 h; method in brief: as §4
COLO 205 = assay: Antitumor activity against human Colo205 cells expressing mutated p53; type: functional, cell-based
Method in brief: (§5)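 Compounds tested as tri(methanesulfonate) salts, soluble in water and dilute buffers. Human tumour cells carrying wild-type or mutated p53 were exposed for 5 days, and viability was read by MTT assay. GI50, TGI and LC50 were calculated from the MTT data. Values are means ± SD of at least three independent experiments, with coefficients of variation of 10–20%.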

[3] = Growth inhibition of human Hep3B cells after 5 days by MTT assay; type: functional, Hep 3B2; conditions: 120 h; method in brief: as §1
NCI-H460 = assay: Antitumor activity against human NCI-H460 cells after 48 hrs; type: functional; conditions: NCI-H460, 48 h; method in brief: as §4
HCT-116 [4] = assay: Cell cycle arrest in HCT116 cells assessed as accumulation at Sub G1 phase at 50 nM after 72 hrs; type: functional, Homo sapiens; method in brief: as §2
MCF7 = assay: Antitumor activity against human MCF7 cells after 48 hrs; type: functional; conditions: MCF7, 48 h; method in brief: as §4
[5] = Drug level in F344 rat plasma at 20 mg/kg, iv after 4 hrs; type: ADME, organism-based; design: dose 20 mg/kg, route intravenous
Method in brief: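 Single i.v. dose of 20 mg/kg to ncr nu/nu mice and an F344 rat. Plasma concentrations followed over time and fitted by nonlinear regression to give distribution and elimination phases, AUC and apparent volumes of distribution. Detection limit 50 nM.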

HCT-116 [6] = assay: Cell cycle arrest in HCT116 cells assessed as accumulation at S phase at 50 nM after 72 hrs; type: functional, Homo sapiens; method in brief: as §2
IGROV-1 = assay: Antitumor activity against human IGROV1 cells after 48 hrs; type: functional; conditions: IGROV-1, 48 h; method in brief: as §4
HCT-116 [7] = assay: Antitumor activity against human HCT116 cells after 48 hrs; type: functional; conditions: HCT-116, 48 h; method in brief: as §4
ASPC1 = assay: Antitumor activity against p53 null human ASPC1 cells; type: functional, cell-based
OVCAR-5 = assay: Antitumor activity against human OVCAR5 cells after 48 hrs; type: functional; conditions: OVCAR-5, 48 h; method in brief: as §4
CCRF-CEM = assay: Antitumor activity against human CCRF-CEM cells after 48 hrs; type: functional; method in brief: as §4
HCC 2998 = assay: Antitumor activity against human HCC2998 cells after 48 hrs; type: functional; conditions: HCC 2998, 48 h; method in brief: as §4
RPMI-8226 = assay: Antitumor activity against human RPMI-8226 cells after 48 hrs; type: functional; conditions: RPMI-8226, 48 h; method in brief: as §4
MDA-MB-435 = assay: Antitumor activity against human MDA-MB-435 cells after 48 hrs; type: functional; conditions: MDA-MB-435, 48 h; method in brief: as §4
[8] = Antitumor activity against human 10.05 cells expressing mutated p53; type: functional, cell-based; method in brief: as §5
HT-29 [9] = assay: Antitumor activity against human HT29 cells after 48 hrs; type: functional; conditions: HT-29, 48 h; method in brief: as §4
UACC-62 = assay: Antitumor activity against human UACC62 cells after 48 hrs; type: functional; conditions: UACC-62, 48 h; method in brief: as §3
HOP-92 = assay: Antitumor activity against human HOP92 cells after 48 hrs; type: functional; conditions: HOP-92, 48 h; method in brief: as §4
K562 = assay: Antitumor activity against human K562 cells after 48 hrs; type: functional; method in brief: as §4
MIA PaCa-2 = assay: Inhibition of tumor growth in PaCa2 cells xenografted nu/nu mouse at 15 mg/kg; type: functional, Homo sapiens
Method in brief: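 PaCa-2 tumour fragments implanted on the flank of nu/nu mice, 10 per group. Intraperitoneal treatment, Q3Dx4, started 12 days post-inoculation at 80 mm3 tumour volume. Tumour growth inhibition measured.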

SF-268 = assay: Antitumor activity against human SF268 cells after 48 hrs; type: functional; conditions: SF-268, 48 h; method in brief: as §4
NCI-H23 = assay: Antitumor activity against human NCI-H23 cells after 48 hrs; type: functional; conditions: NCI-H23, 48 h; method in brief: as §4
UO-31 = assay: Antitumor activity against human UO31 cells after 48 hrs; type: functional; conditions: UO-31, 48 h; method in brief: as §3
[10] = Antitumor activity against human […] cells after 48 hrs; type: functional; method in brief: as §4
KM12 = assay: Antitumor activity against human KM12 cells after 48 hrs; type: functional; conditions: KM12, 48 h; method in brief: as §4
EKVX = assay: Antitumor activity against human EKVX cells after 48 hrs; type: functional; method in brief: as §4
[11] = read-out: LC50 (the source's name)
[12] = read-out: Log LC50 (the source's name) (converted)

## COc1ccc2c(c1)c(=O)c1c(NCCCN3CCN(CCCN4C(=O)c5cccc6cc([N+](=O)[O-])cc(c56)C4=O)CC3)ccc3ncn2c31.CS(=O)(=O)O
HT-29 [1]
  GI50: 1 nM
HT-29 [1]; [11]
  CC50: 80 nM
HCT-116 [2]
  Activity: 22.6%
TK-10
  GI50: 13.5 nM
TK-10; [12]
  CC50: > 1000 nM
TK-10; read-out: Log TGI (converted)
  TGI: > 1000 nM
NCI
  GI50: 24 nM
NCI; [12]
  CC50: > 1000 nM
NCI; read-out: Log TGI (converted)
  TGI: > 1000 nM
Malme-3M
  GI50: 6.03 nM
Malme-3M; [12]
  CC50: > 1000 nM
Malme-3M; read-out: Log TGI (converted)
  TGI: 95.5 nM
DU-145
  GI50: 3.71 nM
DU-145; [12]
  CC50: > 1000 nM
DU-145; read-out: Log TGI (converted)
  TGI: > 1000 nM
COLO 205
  IC50: 80 nM
[3]
  GI50: 2.5 nM
[3]; [11]
  CC50: 50 nM
NCI-H460
  GI50: 2.57 nM
NCI-H460; [12]
  CC50: > 1000 nM
NCI-H460; read-out: Log TGI (converted)
  TGI: > 1000 nM
HCT-116 [4]
  Activity: 48%
MCF7
  GI50: 4.68 nM
MCF7; [12]
  CC50: > 1000 nM
MCF7; read-out: Log TGI (converted)
  TGI: > 1000 nM
[5]
  concentration at 4 h: 90 nM
HCT-116 [6]
  Activity: 2.3%
IGROV-1
  GI50: 3.39 nM
IGROV-1; [12]
  CC50: > 1000 nM
IGROV-1; read-out: Log TGI (converted)
  TGI: 51.3 nM
HCT-116 [7]
  GI50: 0.407 nM
HCT-116 [7]; [12]
  CC50: 214 nM
HCT-116 [7]; read-out: Log TGI (converted)
  TGI: 15.1 nM
ASPC1
  IC50: 70 nM
OVCAR-5
  GI50: 339 nM
OVCAR-5; [12]
  CC50: > 1000 nM
OVCAR-5; read-out: Log TGI (converted)
  TGI: > 1000 nM
CCRF-CEM
  GI50: 4.07 nM
CCRF-CEM; [12]
  CC50: > 1000 nM
CCRF-CEM; read-out: Log TGI (converted)
  TGI: 97.7 nM
HCC 2998
  GI50: 11.5 nM
HCC 2998; [12]
  CC50: > 1000 nM
HCC 2998; read-out: Log TGI (converted)
  TGI: > 1000 nM
RPMI-8226
  GI50: 4.07 nM
RPMI-8226; [12]
  CC50: > 1000 nM
RPMI-8226; read-out: Log TGI (converted)
  TGI: > 1000 nM
MDA-MB-435
  GI50: 7.41 nM
MDA-MB-435; [12]
  CC50: > 1000 nM
MDA-MB-435; read-out: Log TGI (converted)
  TGI: > 1000 nM
[8]
  IC50: 90 nM
HT-29 [9]
  GI50: 2.75 nM
HT-29 [9]; [12]
  CC50: > 1000 nM
HT-29 [9]; read-out: Log TGI (converted)
  TGI: 295 nM
UACC-62
  GI50: 3.31 nM
UACC-62; [12]
  CC50: > 1000 nM
UACC-62; read-out: Log TGI (converted)
  TGI: 55 nM
HOP-92
  GI50: 5.13 nM
HOP-92; [12]
  CC50: > 1000 nM
HOP-92; read-out: Log TGI (converted)
  TGI: 63.1 nM
K562; Homo sapiens, K562, 48 h
  GI50: 1.74 nM
K562; read-out: Log TGI (converted)
  TGI: 186 nM and > 1000 nM
MIA PaCa-2
  inhibition in vivo at 15 mg/kg: 53.5%
SF-268
  GI50: 10.2 nM
SF-268; [12]
  CC50: > 1000 nM
SF-268; read-out: Log TGI (converted)
  TGI: > 1000 nM
NCI-H23
  GI50: 20.4 nM
NCI-H23; [12]
  CC50: > 1000 nM
NCI-H23; read-out: Log TGI (converted)
  TGI: > 1000 nM
UO-31
  GI50: 2.69 nM
UO-31; [12]
  CC50: > 1000 nM
UO-31; read-out: Log TGI (converted)
  TGI: 17.8 nM
[10]
  GI50: 4.79 nM
[10]; [12]
  CC50: > 1000 nM
[10]; read-out: Log TGI (converted)
  TGI: > 1000 nM
KM12
  GI50: 4.37 nM
KM12; [12]
  CC50: > 1000 nM
KM12; read-out: Log TGI (converted)
  TGI: 537 nM
EKVX
  GI50: 3.31 nM
EKVX; [12]
  CC50: > 1000 nM
EKVX; read-out: Log TGI (converted)
  TGI: 58.9 nM
